Assay results from ChEMBL document CHEMBL5030534, “Discovery of Novel Anti-Breast-Cancer Inhibitors by Synergistically Antagonizing Microtubule Polymerization and Aryl Hydrocarbon Receptor Expression” (J Med Chem, 2021).
Calls of active or inactive are those of the source. The rule behind the calls is not given here.

Experiments:
MCF7 [1] = assay: Induction of apoptosis in human MCF7 cells assessed as viable cells at 0.5 nM measured after 24 hrs by Annexin V-FITC and PI staining based flow cytometry assay (reference value: 96.8%); assay type: functional; conditions: read-out: Activity
MCF7 [2] = assay: Induction of apoptosis in human MCF7 cells assessed as increase in Bad protein expression at 1 to 4 nM; assay type: functional, cell-based; conditions: dose 1-4 nM
In short: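 MCF-7 seeded 4 × 10⁵ per well for 24 h, then DMSO or compound at 1, 2, 4 nM for 24 h. Lysates protein-normalized to 3 mg/mL by BCA, resolved on 4–20% SDS-PAGE and immunoblotted. Bands quantified relative to β-actin (cell-cycle proteins) or GAPDH (apoptosis proteins); n = 3.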

Cc1nc(N(C)c2ccc3c(c2)cc(C)n3C)c2ccccc2n1
viability at 0.0005 µM (MCF7 [1]): 95% | Activity (MCF7 [2]): Active
